# Published values from different studies.
# Target: Mitogen-activated protein kinase 13 (MAPK13, Homo sapiens, UniProt O15264)
# Sequence (O15264 1-365, as in one of the studies): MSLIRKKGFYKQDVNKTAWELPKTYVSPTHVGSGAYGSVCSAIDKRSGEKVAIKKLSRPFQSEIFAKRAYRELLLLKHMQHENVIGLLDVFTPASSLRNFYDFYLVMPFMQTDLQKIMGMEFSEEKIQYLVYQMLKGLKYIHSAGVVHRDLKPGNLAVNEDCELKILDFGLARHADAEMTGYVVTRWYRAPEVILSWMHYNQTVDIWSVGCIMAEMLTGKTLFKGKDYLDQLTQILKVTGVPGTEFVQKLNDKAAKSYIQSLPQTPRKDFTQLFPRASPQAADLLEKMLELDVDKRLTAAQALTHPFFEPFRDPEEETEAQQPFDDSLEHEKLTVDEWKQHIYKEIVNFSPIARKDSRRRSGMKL
SMILES,assay,setting,endpoint,result
Cc1nn(C)cc1-c1nc2c(N3CCN(Cc4ccc(Cl)cc4)CC3)c(Cl)cnc2[nH]1,"binding, competition with immobilised ligand",1 µM,remaining binding,100%
Cn1cc(-c2cccc(N3CCc4c(sc5c4CC(C)(C)C5)C3=O)c2CO)cc(Nc2ccncn2)c1=O,"enzyme activity, inhibitor",1 µM,inhibition,5%
N#CC1(c2ccccn2)CCN(Cc2cc(C(=O)O)c(=O)n3ccccc23)CC1,"cell-free assay, competition with immobilised ligand",1 µM,remaining binding,100%
COc1cc(Nc2ncc(F)c(Nc3ccc4c(n3)NC(=O)C(C)(C)O4)n2)cc(OC)c1OC,"binding, competition with immobilised ligand",10 µM,inhibition,100%
COc1ncccc1-c1cnn2ccc(N3CCN(C(=O)OC(C)C)CC3)nc12,"binding, competition with immobilised ligand",1 µM,remaining binding,100%
CC(C)(C)c1cc(C=C(C#N)C#N)cc(Br)c1O,"enzyme activity, inhibitor",0.5 µM,remaining activity,98.5%
Cn1cncc1[C@](O)(COc1ccc(C#N)cc1-c1ccc(OC(F)(F)F)cc1)c1ccc(C#N)cc1,"cell-free assay, competition with immobilised ligand",1 µM,remaining binding,87%
Cn1cc(-c2cc(F)cc(N3CCn4c(cc5c4CCCC5)C3=O)c2CO)cc(Nc2ccc(N3CCN(C4COC4)CC3)cn2)c1=O,"enzyme activity, inhibitor",0.1 µM,inhibition,15%
O=c1[nH]c2ccccc2n1C1CCN(Cc2ccc(-c3[nH]c4cc5ncnc5cc4nc3-c3ccccc3)cc2)CC1,cell-free assay,0.5 µM,remaining signal,102%
